Measured values: ChEMBL document CHEMBL4000194, “Design and Synthesis of a Series of l-trans-4-Substituted Prolines as Selective Antagonists for the Ionotropic Glutamate Receptors Including Functional and X-ray Crystallographic Studies of New Subtype Selective Kainic Acid Receptor Subtype 1 (GluK1) Antagonist …” (J Med Chem, 2017)

Assays:
[1] = Displacement of [3H]AMPA from AMPA receptor in rat brain synaptosomal membranes after 30 mins by TopCount microplate scintillation counting method; assay type: cell membranes
[2] = Displacement of [3H]kainic acid from kainate receptor in rat brain synaptosomal membranes after 60 mins by TopCount microplate scintillation counting method; assay type: cell membranes
[3] = Displacement of [3H]CGP39653 from NMDA receptor in rat brain synaptosomal membranes after 60 mins by TopCount microplate scintillation counting method; assay type: cell membranes
[4] = target: T1, Glutamate receptor ionotropic, kainate 1 (Rattus norvegicus, UniProt P22756); test: Displacement of [3H]NF608 from eGFP-fused recombinant rat full length GluK1 receptor expressed in HEK293T/17 cells by liquid scintillation counting method; assay type: cell-based
[5] = target: T2, Glutamate receptor ionotropic, kainate 2 (Rattus norvegicus, UniProt P42260); test: Displacement of [3H]kainic acid from eGFP-fused recombinant rat full length GluK2 receptor expressed in HEK293T/17 cells by liquid scintillation counting method; assay type: cell-based
[6] = target: Glutamate receptor ionotropic, kainate 3 (Rattus norvegicus, UniProt P42264); test: Displacement of [3H]kainic acid from eGFP-fused recombinant rat full length GluK3 receptor expressed in HEK293T/17 cells by liquid scintillation counting method; assay type: cell-based
Glutamate receptor 2 = Glutamate receptor 2 (Rattus norvegicus, UniProt P19491); test: Displacement of (RS)-[3H]AMPA from eGFP-fused recombinant rat full length GluA2 receptor expressed in HEK293T/17 cells by liquid scintillation counting method; assay type: cell-based
[7] = target: Excitatory amino acid transporter 2 (Homo sapiens, UniProt P43004); test: Inhibition of human EAAT2 expressed in HEK293 cells assessed as reduction in [3H]-D-Asp uptake after 15 mins by TopCount scintillation counting method; assay type: cell-based
[8] = target: T3, Excitatory amino acid transporter 3 (Homo sapiens, UniProt P43005); test: Inhibition of human EAAT3 expressed in HEK293 cells assessed as reduction in [3H]-D-Asp uptake after 15 mins by TopCount scintillation counting method; assay type: cell-based
T3 sequence (P43005 whole entry): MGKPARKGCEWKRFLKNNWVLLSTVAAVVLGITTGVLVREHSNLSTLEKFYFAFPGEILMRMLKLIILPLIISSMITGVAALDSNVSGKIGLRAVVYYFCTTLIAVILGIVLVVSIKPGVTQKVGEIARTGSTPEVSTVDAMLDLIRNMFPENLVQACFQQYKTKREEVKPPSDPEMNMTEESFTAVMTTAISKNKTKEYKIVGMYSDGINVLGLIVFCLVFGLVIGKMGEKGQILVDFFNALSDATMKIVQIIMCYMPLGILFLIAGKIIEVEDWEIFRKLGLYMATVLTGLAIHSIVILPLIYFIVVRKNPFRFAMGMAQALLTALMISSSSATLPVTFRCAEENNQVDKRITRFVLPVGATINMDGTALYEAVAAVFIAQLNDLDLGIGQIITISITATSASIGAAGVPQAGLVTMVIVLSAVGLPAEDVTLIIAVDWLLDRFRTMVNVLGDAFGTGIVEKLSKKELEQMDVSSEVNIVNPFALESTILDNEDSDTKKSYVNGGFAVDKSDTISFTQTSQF

[9] = target: Excitatory amino acid transporter 1 (Homo sapiens, UniProt P43003); test: Inhibition of human EAAT1 expressed in HEK293 cells assessed as reduction in [3H]-D-Asp uptake after 15 mins by TopCount scintillation counting method; assay type: cell-based
[10] = target: T1, Glutamate receptor ionotropic, kainate 1; test: Antagonist activity at recombinant rat full length GluK1 receptor expressed in HEK293T cells assessed as inhibition of glutamate induced increase in peak current at -100mV holding potential by patch-clamp method; assay type: cell-based
In short: (§1)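 Rat GluK1-2a or GluK2a cDNA was transiently co-transfected with eGFP into HEK293T/17 cells by calcium phosphate, 24 h after low-density plating on poly-D-lysine. Recordings were made 36–48 h after transfection. Outside-out patches at −100 mV received fast piezo applications of 1 mM Glu (250 ms). Antagonist was added to control and agonist solutions (final 0.001–300 μM). Peak current was taken as % of control (mean ± SEM, 3–5 responses per concentration), and IC50 was fitted with a Hill equation.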

[11] = target: T2, Glutamate receptor ionotropic, kainate 2; test: Antagonist activity at recombinant rat full length GluK2 receptor expressed in HEK293T cells assessed as inhibition of glutamate induced increase in peak current at -100mV holding potential by patch-clamp method; assay type: cell-based; in short: as §1
[12] = target: T1, Glutamate receptor ionotropic, kainate 1; test: Displacement of [3H]-(2S,4R)-4-Methylglutamic acid from rat eGFP-fused GluK1 receptor LBD expressed in HEK293T/17 cells by liquid scintillation counting method; assay type: cell-based

Sequence of Glutamate receptor ionotropic, kainate 3 (P42264 whole entry, the tested form may be a part): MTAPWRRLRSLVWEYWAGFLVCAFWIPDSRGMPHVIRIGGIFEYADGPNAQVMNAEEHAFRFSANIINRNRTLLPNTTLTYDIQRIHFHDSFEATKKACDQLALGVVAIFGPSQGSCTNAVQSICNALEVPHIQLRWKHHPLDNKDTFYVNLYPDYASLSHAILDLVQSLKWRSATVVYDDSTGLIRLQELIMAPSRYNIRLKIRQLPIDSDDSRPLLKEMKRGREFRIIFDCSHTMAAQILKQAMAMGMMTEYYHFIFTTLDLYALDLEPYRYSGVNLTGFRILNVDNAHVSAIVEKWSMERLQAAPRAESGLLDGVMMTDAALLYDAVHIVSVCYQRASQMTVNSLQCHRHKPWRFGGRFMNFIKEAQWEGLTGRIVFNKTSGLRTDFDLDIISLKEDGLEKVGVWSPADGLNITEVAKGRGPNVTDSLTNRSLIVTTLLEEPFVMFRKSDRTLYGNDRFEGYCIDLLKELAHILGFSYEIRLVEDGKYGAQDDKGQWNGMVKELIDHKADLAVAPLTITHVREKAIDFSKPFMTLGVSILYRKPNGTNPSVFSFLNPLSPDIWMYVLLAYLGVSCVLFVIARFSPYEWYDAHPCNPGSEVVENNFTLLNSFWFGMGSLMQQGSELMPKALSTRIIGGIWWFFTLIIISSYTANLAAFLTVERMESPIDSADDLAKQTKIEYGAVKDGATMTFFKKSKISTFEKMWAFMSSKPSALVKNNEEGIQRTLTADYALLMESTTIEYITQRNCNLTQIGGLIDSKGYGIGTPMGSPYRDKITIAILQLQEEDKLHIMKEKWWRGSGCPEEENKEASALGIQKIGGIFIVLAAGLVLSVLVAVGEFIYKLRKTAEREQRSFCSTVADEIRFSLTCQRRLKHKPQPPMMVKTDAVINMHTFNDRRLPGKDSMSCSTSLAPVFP
Sequence of Excitatory amino acid transporter 1 (P43003 whole entry): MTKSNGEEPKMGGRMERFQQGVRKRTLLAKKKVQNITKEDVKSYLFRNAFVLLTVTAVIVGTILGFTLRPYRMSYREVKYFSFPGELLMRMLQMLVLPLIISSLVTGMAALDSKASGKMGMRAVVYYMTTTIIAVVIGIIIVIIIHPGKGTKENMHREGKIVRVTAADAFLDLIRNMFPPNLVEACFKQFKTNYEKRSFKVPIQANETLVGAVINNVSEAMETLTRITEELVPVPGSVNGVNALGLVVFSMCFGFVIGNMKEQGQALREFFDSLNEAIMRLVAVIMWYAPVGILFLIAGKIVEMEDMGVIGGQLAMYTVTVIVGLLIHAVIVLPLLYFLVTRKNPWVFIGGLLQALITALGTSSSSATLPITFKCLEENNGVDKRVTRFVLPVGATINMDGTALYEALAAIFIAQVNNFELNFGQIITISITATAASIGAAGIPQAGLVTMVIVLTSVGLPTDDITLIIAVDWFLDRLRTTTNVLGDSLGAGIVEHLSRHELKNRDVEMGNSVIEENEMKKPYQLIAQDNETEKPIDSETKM
Sequence of Glutamate receptor 2 (P19491 whole entry, the tested form may be a part): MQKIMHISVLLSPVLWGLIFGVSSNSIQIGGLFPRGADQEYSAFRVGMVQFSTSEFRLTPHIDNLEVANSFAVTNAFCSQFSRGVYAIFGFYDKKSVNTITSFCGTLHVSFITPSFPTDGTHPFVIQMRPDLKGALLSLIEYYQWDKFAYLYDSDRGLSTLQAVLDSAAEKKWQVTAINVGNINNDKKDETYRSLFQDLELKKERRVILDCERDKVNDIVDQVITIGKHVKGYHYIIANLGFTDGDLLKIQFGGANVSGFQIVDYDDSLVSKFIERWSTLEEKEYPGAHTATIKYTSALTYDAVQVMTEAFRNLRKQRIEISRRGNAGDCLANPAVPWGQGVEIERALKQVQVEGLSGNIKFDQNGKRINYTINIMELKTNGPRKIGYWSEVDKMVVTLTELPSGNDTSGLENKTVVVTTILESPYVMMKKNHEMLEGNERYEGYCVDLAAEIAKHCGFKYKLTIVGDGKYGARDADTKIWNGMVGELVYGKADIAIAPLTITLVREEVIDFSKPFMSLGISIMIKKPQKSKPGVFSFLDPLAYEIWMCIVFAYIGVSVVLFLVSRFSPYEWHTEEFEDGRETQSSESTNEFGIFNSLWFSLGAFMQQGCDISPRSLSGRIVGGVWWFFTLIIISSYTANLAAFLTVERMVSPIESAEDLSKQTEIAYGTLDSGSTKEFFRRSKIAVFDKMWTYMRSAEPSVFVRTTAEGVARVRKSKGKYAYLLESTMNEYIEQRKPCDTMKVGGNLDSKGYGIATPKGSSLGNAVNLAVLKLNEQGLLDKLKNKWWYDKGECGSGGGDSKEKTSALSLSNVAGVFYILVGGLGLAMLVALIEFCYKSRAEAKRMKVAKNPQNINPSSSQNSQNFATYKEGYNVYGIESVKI
T2 sequence (P42260 whole entry, the tested form may be a part): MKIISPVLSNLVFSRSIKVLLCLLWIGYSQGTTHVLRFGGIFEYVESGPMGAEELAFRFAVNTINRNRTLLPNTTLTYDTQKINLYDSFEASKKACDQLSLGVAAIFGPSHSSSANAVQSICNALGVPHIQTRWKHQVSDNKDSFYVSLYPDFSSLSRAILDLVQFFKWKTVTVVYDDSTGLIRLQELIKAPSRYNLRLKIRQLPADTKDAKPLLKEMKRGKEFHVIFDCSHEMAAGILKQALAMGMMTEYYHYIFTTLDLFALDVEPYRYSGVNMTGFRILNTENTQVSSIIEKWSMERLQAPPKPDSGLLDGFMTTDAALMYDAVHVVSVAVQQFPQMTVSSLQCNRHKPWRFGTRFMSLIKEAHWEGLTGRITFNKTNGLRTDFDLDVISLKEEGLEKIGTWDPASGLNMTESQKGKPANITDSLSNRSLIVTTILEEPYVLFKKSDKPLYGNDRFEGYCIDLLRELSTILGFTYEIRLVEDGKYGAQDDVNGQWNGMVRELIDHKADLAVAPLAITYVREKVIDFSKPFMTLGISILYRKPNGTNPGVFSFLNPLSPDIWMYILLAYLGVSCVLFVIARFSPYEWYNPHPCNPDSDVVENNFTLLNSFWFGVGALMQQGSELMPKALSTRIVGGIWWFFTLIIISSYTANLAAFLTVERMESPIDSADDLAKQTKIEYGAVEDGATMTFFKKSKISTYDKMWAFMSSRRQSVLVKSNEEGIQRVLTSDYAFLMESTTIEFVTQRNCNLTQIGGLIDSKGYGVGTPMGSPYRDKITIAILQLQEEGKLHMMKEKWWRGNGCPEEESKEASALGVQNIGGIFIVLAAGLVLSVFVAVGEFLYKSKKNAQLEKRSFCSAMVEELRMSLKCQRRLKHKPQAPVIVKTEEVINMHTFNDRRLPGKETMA
T1 sequence (P22756 whole entry, the tested form may be a part): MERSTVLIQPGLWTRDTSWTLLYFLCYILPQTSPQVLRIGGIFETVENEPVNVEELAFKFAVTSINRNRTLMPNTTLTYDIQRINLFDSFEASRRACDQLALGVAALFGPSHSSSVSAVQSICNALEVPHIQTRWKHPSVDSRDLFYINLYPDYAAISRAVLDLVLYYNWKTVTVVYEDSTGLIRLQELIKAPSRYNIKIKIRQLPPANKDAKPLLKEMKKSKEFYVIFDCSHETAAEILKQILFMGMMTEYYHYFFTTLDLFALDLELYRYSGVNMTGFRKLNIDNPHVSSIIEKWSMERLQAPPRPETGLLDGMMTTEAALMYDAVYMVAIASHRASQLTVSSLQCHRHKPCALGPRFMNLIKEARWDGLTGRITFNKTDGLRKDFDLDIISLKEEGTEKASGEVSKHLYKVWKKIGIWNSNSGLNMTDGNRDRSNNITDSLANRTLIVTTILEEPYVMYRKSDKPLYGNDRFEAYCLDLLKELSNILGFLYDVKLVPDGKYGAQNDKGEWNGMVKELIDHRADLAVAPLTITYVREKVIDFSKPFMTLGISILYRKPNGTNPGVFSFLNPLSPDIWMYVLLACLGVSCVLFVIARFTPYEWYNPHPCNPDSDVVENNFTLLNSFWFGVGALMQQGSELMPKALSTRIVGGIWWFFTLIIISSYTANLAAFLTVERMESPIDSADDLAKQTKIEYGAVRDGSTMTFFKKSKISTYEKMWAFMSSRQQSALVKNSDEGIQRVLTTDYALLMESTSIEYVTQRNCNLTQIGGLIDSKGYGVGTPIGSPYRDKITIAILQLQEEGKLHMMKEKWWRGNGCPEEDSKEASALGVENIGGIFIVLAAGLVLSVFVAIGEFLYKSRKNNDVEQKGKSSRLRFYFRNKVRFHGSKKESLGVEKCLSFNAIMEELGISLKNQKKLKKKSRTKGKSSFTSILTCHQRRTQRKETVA
Sequence of Excitatory amino acid transporter 2 (P43004 whole entry): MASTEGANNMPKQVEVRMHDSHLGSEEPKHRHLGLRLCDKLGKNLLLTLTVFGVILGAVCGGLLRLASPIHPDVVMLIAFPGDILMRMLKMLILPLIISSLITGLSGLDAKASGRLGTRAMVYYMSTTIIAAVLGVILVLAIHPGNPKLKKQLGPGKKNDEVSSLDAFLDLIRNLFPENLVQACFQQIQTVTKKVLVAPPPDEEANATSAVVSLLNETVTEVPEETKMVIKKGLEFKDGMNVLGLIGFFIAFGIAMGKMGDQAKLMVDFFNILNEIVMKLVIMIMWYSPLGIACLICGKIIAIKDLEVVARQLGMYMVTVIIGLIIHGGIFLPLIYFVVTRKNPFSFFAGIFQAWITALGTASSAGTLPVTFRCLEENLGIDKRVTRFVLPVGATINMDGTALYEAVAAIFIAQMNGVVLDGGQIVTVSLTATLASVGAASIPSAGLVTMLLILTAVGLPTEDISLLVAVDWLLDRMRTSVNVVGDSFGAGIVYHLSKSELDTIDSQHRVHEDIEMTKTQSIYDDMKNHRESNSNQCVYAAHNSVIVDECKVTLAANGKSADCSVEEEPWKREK

Row | Ki [1] [µM] | Ki [2] [µM] | Ki [3] [µM] | Ki ([4]; read-out: Ki) [µM] | Ki [5] [µM] | Ki ([6]; read-out: Ki) [µM] | Ki (Glutamate receptor 2) [µM] | IC50 [7] [µM] | IC50 [8] [µM] | IC50 [9] [µM] | Ki ([4]; read-out: pKi (converted)) [µM] | IC50 [10] [µM] | IC50 [11] [µM] | Ki [12] [µM] | Ki ([6]; read-out: pKi (converted)) [µM] | SMILES | pKi [3]
1 | > 100 | > 100 | > 100 | 5.4 | > 1000 | > 100 | > 100 |  |  |  |  |  |  |  |  | Cc1cccc(C(=O)O)c1O[C@H]1CN[C@H](C(=O)O)C1 | 
2 | > 100 | > 100 | > 100 | 100 | > 1000 | > 100 | > 100 |  |  |  |  |  |  |  |  | O=C(O)c1ccc(O[C@H]2CN[C@H](C(=O)O)C2)c(C(=O)O)c1 | 
3 | > 100 | > 100 | > 100 | 36 | > 100 | > 1000 |  | > 1000 | > 1000 | > 1000 | 33.1 |  |  |  |  | O=C(O)c1cccc(O[C@H]2CN[C@H](C(=O)O)C2)c1 | 
4 | > 100 | > 100 | > 100 | 4 | > 100 | > 100 |  | > 1000 | > 1000 | > 1000 |  | 5.7 | > 100 | 2.27 |  | O=C(O)c1ccccc1O[C@H]1CN[C@H](C(=O)O)C1 | 
5 | > 100 | > 100 | > 100 | > 100 | > 100 | > 100 |  |  |  |  |  |  |  |  |  | O=C(O)c1cccc(O[C@@H]2CN[C@H](C(=O)O)C2)c1 | 
6 | > 100 | > 100 | > 100 | > 100 | > 100 | > 100 |  |  |  |  |  |  |  |  |  | O=C(O)c1ccccc1S[C@@H]1CN[C@H](C(=O)O)C1 | 
7 | > 100 | > 100 | > 100 | 4.7 | > 100 | 30 | > 100 |  |  |  |  |  |  |  |  | CC(=O)c1ccc(O[C@H]2CN[C@H](C(=O)O)C2)c(C(=O)O)c1 | 
8 | > 100 | > 100 | 19 | 8.4 | > 100 | 22 |  |  |  |  |  |  |  |  |  | O=C(O)c1ccccc1S[C@H]1CN[C@H](C(=O)O)C1 | 4.73
9 | > 100 | > 100 | > 100 | 3.5 | > 1000 | > 100 | > 100 |  |  |  |  |  |  |  |  | O=C(O)c1cc2ccccc2cc1O[C@H]1CN[C@H](C(=O)O)C1 | 
10 | > 100 | > 100 | > 100 | > 100 | > 100 | > 100 |  |  |  |  |  |  |  |  |  | O=C(O)c1ccc(O[C@@H]2CN[C@H](C(=O)O)C2)cc1 | 
11 | > 100 | > 100 | > 100 | 24 | > 100 | > 100 | > 100 |  |  |  |  |  |  |  |  | Cc1ccc(O[C@H]2CN[C@H](C(=O)O)C2)c(C(=O)O)c1 | 
12 | > 100 | > 100 | > 100 | 24 | > 1000 | > 100 | > 100 |  |  |  |  |  |  |  |  | O=C(O)Cc1ccccc1O[C@H]1CN[C@H](C(=O)O)C1 | 
13 | > 100 | > 100 | > 100 | 4.5 | > 100 | 137 | > 100 |  |  |  |  |  |  |  | 132 | O=C(O)c1c(O[C@H]2CN[C@H](C(=O)O)C2)ccc2ccccc12 | 
14 | > 100 | > 100 | > 100 | > 100 | > 100 | > 100 |  | > 1000 | > 1000 | > 1000 |  |  |  |  |  | O=C(O)c1ccccc1O[C@@H]1CN[C@H](C(=O)O)C1 | 
15 | > 100 | > 100 | 81 | > 100 | > 100 | > 100 |  | > 1000 | > 1000 | > 1000 |  |  |  |  |  | Cl.O=C(O)c1ccc(O[C@H]2CN[C@H](C(=O)O)C2)cc1 | 4.11

Row | SMILES | Ki [1] [µM] | Ki [2] [µM] | Ki [3] [µM] | Ki ([4]; read-out: Ki) [µM] | Ki [5] [µM] | Ki ([6]; read-out: Ki) [µM] | Ki (Glutamate receptor 2) [µM] | IC50 [7] [µM] | IC50 [8] [µM] | IC50 [9] [µM] | Ki ([4]; read-out: pKi (converted)) [µM] | IC50 [10] [µM] | IC50 [11] [µM] | Ki [12] [µM] | Ki ([6]; read-out: pKi (converted)) [µM] | pKi [3]
16 | O=C(O)c1cccc(S[C@H]2CN[C@H](C(=O)O)C2)c1 | > 100 | > 100 | 78 | > 100 | > 100 | > 100 |  |  |  |  |  |  |  |  |  | 4.11
17 | O=C(O)c1cccc(S[C@@H]2CN[C@H](C(=O)O)C2)c1 | > 100 | > 100 | > 100 | > 100 | > 100 | > 100 |  |  |  |  |  |  |  |  |  | 
18 | Cl.O=C(O)c1cccc(C[C@H]2CN[C@H](C(=O)O)C2)c1 | > 100 | > 100 | 69 | > 100 | > 100 | > 100 |  |  |  |  |  |  |  |  |  | 4.18
19 | O=C(O)c1ccc2ccccc2c1O[C@H]1CN[C@H](C(=O)O)C1 | > 100 | > 100 | > 100 | > 100 | > 100 | > 100 | > 100 |  |  |  |  |  |  |  |  | 
20 | O=C(O)Cc1cccc(O[C@H]2CN[C@H](C(=O)O)C2)c1 | > 100 | > 100 | > 100 | > 100 | > 100 | > 100 | > 100 |  |  |  |  |  |  |  |  | 
